Screening results (PubChem)
CDK5 inh = CDK5/p35 (human) kinase inhibition. Recombinant CDK5/p35, ADP-Glo luminescence, 60 min. AID 488839. inhibition, % at 10 µM. 330,000 compounds, 0.01% hits;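 active = highest replicate inhibition of at least 50% and at least 75% of replicates reaching 50%; inconclusive = only one of the two criteria met; inactive = both criteria failed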;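 note: plate controls were DMSO neutral control for no effect and GW8510 at 10 µM for full effect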
PKA-R2B act = activates the human PKA-R2B holoenzyme complex. P22694+P31323. PKA-R2B holoenzyme dissociation, Cy5-IP20 fluorescence polarization; R2B truncated from residue 108, S112A mutant; 0% DMSO only, 100% 113 µM cGMP. activation, % at 11.4 µM. 340,000 compounds, 0.079% hits;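 active = activation above a cutoff set at the mean over all compounds plus 3 SD, cut at about 18% in these data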;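 note: higher means more holoenzyme dissociation and a rise in polarization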
Target sequence (P31323 whole entry, looked up, other chains not shown, the tested form may be a part): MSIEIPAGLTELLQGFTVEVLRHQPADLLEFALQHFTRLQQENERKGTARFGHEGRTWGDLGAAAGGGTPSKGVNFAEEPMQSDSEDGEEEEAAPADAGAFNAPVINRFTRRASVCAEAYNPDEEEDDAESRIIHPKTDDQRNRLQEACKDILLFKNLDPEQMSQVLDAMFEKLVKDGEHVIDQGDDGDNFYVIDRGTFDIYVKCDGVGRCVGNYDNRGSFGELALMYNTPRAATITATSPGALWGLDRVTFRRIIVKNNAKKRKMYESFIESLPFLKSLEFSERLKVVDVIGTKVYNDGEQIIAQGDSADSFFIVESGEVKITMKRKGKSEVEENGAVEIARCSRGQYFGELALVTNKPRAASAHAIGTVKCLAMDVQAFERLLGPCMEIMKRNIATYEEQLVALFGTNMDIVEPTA
SR-BI DiI inh = inhibitors of mouse SR-BI mediated HDL lipid uptake; Q61009; ldlA[mSR-BI] CHO cells, DiI-HDL uptake fluorescence, 3 h; inhibition, % at 12.5 µM; 320,000 compounds, 0.96% hits; AID 488896;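 active = mean replicate inhibition of at least 70% and a set share of replicates each scoring 70 or more; inconclusive = meets just one of the two criteria; inactive = fails both criteria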;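 note: 0% = median of neutral control wells and 100% = median of positive control wells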
dFosB activator = activators of mouse delta FosB homodimer; P13346; purified delta FosB, TAMRA-CDK5 oligo fluorescence polarization; percent of positive-control signal above neutral wells; activation, % at 25 µM; 340,000 compounds, 0.99% hits; AID 493131;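 active = mean activation above about 17%, with every replicate also reaching it, limit read from the data, passing the limit was not always enough; inconclusive = only one of the two conditions met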
PKA-R1A act = activators of PKA-R1A complex; PKA-R1A dissociation, Cy5-IP20 fluorescence polarization; scaled: DMSO 0%, 113 µM cGMP 100%; activation, % at 11.4 µM; 340,000 compounds, 0.083% hits;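 active = percent activation above the mean of all tested compounds plus 3 SD, cut at about 19% in these data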;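 note: higher means more PKAc released from R1A so a rise in polarization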
SR-BI uptake up = SR-BI HDL lipid transfer activation; 320,000 compounds, 0.096% hits; activation, % at 12.5 µM; AID 504775; CHO ldlA[mSR-BI] cells, DiI-HDL uptake fluorescence, 3 h; 100 = double the neutral-control signal;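 active = mean replicate activation of at least 60% and every replicate at or above 60%; inconclusive = mean or all-replicate condition met, but not both; inactive = mean below 60% and not all replicates reaching 60%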;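 note: 0% = median plate neutral-control signal and 100% = twice that signal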
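Assay system: CHO ldlA[mSR-BI] cells, LDL receptor-null, SR-BI overexpressing; medium: Ham's F12 with 0.5% BSA, HEPES 25 mM, pH 7.4; also added: DiI-HDL 10 µg/mL; timing: 3 h uptake period with compound, 37 °C; signal: DiI fluorescence, bottom read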
An asterisk follows results filed as active; ? = inconclusive; · = no result given. A selection: hits, their analogues and other compounds. The true share with any hit is near 2.1%.

SMILES	CDK5 inh	PKA-R2B act	SR-BI DiI inh	dFosB activator	PKA-R1A act	SR-BI uptake up
COc1ccc(NC(=S)N(CCCN2CCCC2)Cc2cccn2Cc2ccc(Cl)cc2)cc1Cl	1	1	-1	48*	4	1
CCC(C(=O)NC1C(=O)N2C(C(=O)O)=C(CSc3nnc(C)s3)CSC12)c1ccccc1 (stereo not drawn)	0	-11	-74	-4	-2	74*
COc1ccc(/C=N/NC(=O)c2ccc(CSc3nc(C)cc(C)n3)cc2)cc1O	1	-9	4	2	6	-4
COCCN1C(=O)C(C(=O)OC)CC2=C1CC(C)(C)CC2=O (stereo not drawn)	2	2	-5	0	0	5
N=c1c(-c2nc3ccccc3[nH]2)cc(C(=O)c2ccco2)nn1-c1ccccc1	-1	-4	73*	9	-4	-73
C=C(CN(C)C)C(=O)c1ccc2c(c1)OCO2	0	2	109*	0	-8	-109
Cc1occc1C(=O)N1CCC2(CCCN(Cc3ccc(F)c(F)c3)C2)C1 (stereo not drawn)	-3	-6	0	-14	0	0
CNC(=O)CN(c1ccc(C23CC4CC(CC(C4)C2)C3)cc1)S(C)(=O)=O	-8	-5	-28	3	8	28
O=C(N/N=C/c1ccccc1Br)c1cccc(S(=O)(=O)N2CCOCC2)c1	-9	-3	80*	-7	-9	-79
CCCCNc1c(-c2ccc(OC)c(SC3CCCCC3)c2)nc2cnccn12	-1	-3	27	-9	-1	-27
CCOC(=O)c1cnc2c(-c3ccc(Cl)cc3)c(C)nn2c1N	1	4	-12	-1	-13	12
Cc1cc(NC(=O)CN2C(=O)/C(=C/c3cccc(Br)c3)SC2=S)no1	-1	-4	46	19*	4	-46
COc1ccc(CCNC(=O)c2ccc(CNS(=O)(=O)c3cc(C)ccc3C)cc2)cc1OC	0	9	79*	-6	4	-79
COc1ccccc1C(CNC(=O)C(C)Oc1ccc(Br)cc1)N1CCCC1 (stereo not drawn)	-2	1	15	-3	-2	-15
CCOc1cc(/C=C2/C(=N)N3C=CSC3=NC2=O)ccc1OCCCOc1ccccc1C	-2	-3	102*	-4	3	-102
C=CCNC(=S)N/N=C/c1ccc(-c2ccc(Cl)cc2Cl)o1	-1	2	71*	3	-1	-71
Brc1ccc(C2=Nc3cccc4cccc(c34)N2)o1	·	-2	14	23*	-15	-14
CNc1cnn(-c2ccc(C)cc2)c(=O)c1Cl	-1	-1	-32	4	-8	32
CCCS(=O)(=O)c1c(S(=O)(=O)CCC)c2ccc(C(N)=O)cn2c1C(=O)c1ccc(OC)cc1	-1	-3	14	-22	0	-14
O=C(Nc1ccc(O)cc1)c1ccccc1OCc1ccccc1	0	-12	68	-5	-2	-68
Cc1cc(C)cc(NC(=O)CSc2nc(=O)n(CCCN3CCOCC3)c3c2CCCC3)c1	1	-3	8	-12	-5	-8
O=C(Nc1cc(Sc2ccccn2)cc([N+](=O)[O-])c1)c1ccc([N+](=O)[O-])cc1	-9	-1	90*	-2	-1	-90
CN(C)S(=O)(=O)c1cccc(NC(=O)c2cccc(S(=O)(=O)N3CCCCCC3)c2)c1	-1	5	77*	-6	-13	-77
C=CCCC(=O)NC1CC(C)(C)Cc2c1cnn2-c1ccc(OC)cc1 (stereo not drawn)	-2	-2	33	-2	2	-33
Nc1cc([N+](=O)[O-])cc2oc(-c3ccccc3)cc12	-2	-10	70*	2	-9	-70
SMILES	CDK5 inh	PKA-R2B act	SR-BI DiI inh	dFosB activator	PKA-R1A act	SR-BI uptake up
CCCCC1OC23CCCCC2C(C#N)(C#N)C1(C#N)C(=N)O3 (stereo not drawn)	0	-10	-35	-48	9	35
CCN(C(=O)[C@@H]1CCCN1C(=O)c1cccs1)c1nc2cc(Cl)ccc2s1	0	-3	78*	-2	-10	-78
COC(=O)c1cc(NC(=S)NC(=O)c2ccccc2)ccc1N1CCOCC1	-1	-1	27	-5	12	-27
OC1CCCN(Cc2ccc3ccc4cccc5ccc2c3c45)C1 (stereo not drawn)	-2	-6	3	68*	0	-3
COc1ccc(CSc2nnc(SCc3ccc([N+](=O)[O-])cc3)s2)cc1	4	13	-5	-5	19*	5
CC(=O)Oc1ccc(C(=O)Nc2ccccc2C(=O)NCC(C)C)cc1	0	3	74*	-4	2	-74
CCOc1ccc(-n2nnnc2SCC(=O)Nc2cccc(O)c2)cc1	1	-1	-27	-2	-11	27
Cc1ccccc1Nc1nnc(SCC(=O)NCC2CCCO2)s1 (stereo not drawn)	1	1	-14	9	8	14
N#Cc1ccccc1NC(=O)CNc1ccccc1N1CCCCC1	-2	-7	81*	-6	-4	-81
CCOc1ccc(NC(=S)NNC(=S)Nc2cccc(C(F)(F)F)c2)cc1	2	-12	93*	3	5	-93
CCOC(=O)/C=C/C(=O)Nc1cccc([N+](=O)[O-])c1	3	-15	-22	0	-9	22
CC(=O)c1c(C)[nH]c(C(=O)OCc2ccc(F)cc2Cl)c1C	-2	7	44	1	9	-44
COc1cc(/C=N/NC(N)=S)ccc1OC(=O)c1ccc(C)cc1	-1	-3	74*	3	-5	-74
Cc1cc(N2CCCCC2)n2nc(C)c(-c3ccccc3)c2n1	1	3	52	-5	-3	-52
N#CC(C#N)=Cc1c(N2CCN(c3ccccc3)CC2)nc2ccccn2c1=O	0	-1	20	3	-6	-20
COc1ccc(/C=C(/C#N)C(=O)Nc2ccccc2C)cc1C(=O)O	-7	6	-7	-6	-1	7
